A word on the GI50: it is the concentration at which growth is held to half of that of the control. High values mean lower sensitivity of the cells, low ones greater sensitivity of the cells.

Molecules are shown by their SMILES.

The values below come from ChEMBL document CHEMBL1134690, “Preparation and cytotoxicity toward cancer cells of mono(arylimino) derivatives of beta-lapachone” (2001).

Type in all cases: functional
One experiment concerns COLO 205. Description: Cytotoxicity against colon […] cell lines. The note with it: Homo sapiens. The essentials: (§1)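 NCI human tumor cell line screen. Growth inhibition was read across a test range of 10^-4 to 10^-8 M. GI50 is the concentration giving 50% growth inhibition.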
In the next experiment the test system is CCRF-CEM. Put plainly: Cytotoxicity against leukemia CCRF-CEM cell lines. The note with it: Homo sapiens. An outline of the steps: as §1
Another experiment has as its system SF-295. Description: Cytotoxicity against CNS SF-295 cell lines. The conditions noted are these: Homo sapiens. An outline of the steps: as §1
Another experiment concerns DU-145. Put plainly: Cytotoxicity against prostate DU-145 cell lines. The note with it: Homo sapiens. An outline of the steps: as §1
Experiment [1] deals with Panel (Carcinoma cell lines). Put plainly: Mean graph midpoint growth inhibition of human cancer cell lines. The essentials:
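Mean graph midpoint: the average GI50 across all human cancer cell lines successfully tested (~55) in the NCI screen. Values below or above the 10^-4 to 10^-8 M test range were set to the minimum (10^-8 M) or maximum (10^-4 M) concentration screened.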

The next experiment relates to LOX IMVI. Description: Cytotoxicity against melanoma LOXIMVI cell lines. The conditions noted are these: Homo sapiens. The essentials:
as §1

For the next experiment, the system named is MDA-MB-435. Description: Cytotoxicity against breast MDA-MB-435 cell lines. The note with it: Homo sapiens. The essentials: as §1
The next experiment has as its system NCI-H23. Description: Cytotoxicity against lung NCI-H23 cell lines. The note with it: Homo sapiens. An outline of the steps: as §1
The test system of another experiment is OVCAR-5. Description: Cytotoxicity against ovarian OVCAR-5 cell lines. The conditions noted are these: Homo sapiens. The essentials:
as §1

The next experiment relates to SN12C. Description: Cytotoxicity against renal SN12C cell lines. The conditions noted are these: Homo sapiens. The essentials: as §1

Regarding `Cc1ccc(/N=C2\C(=O)C3=C(OC(C)(C)CC3)c3ccccc32)cc1`, the GI50 in the experiment on COLO 205 was 1.8 µM; in the experiment with CCRF-CEM, 2.56 µM; in the experiment on SF-295 it was 1.26 µM; in the experiment with DU-145, 1.76 µM; with LOX IMVI, 0.3 µM; in the experiment with MDA-MB-435 it was 0.19 µM. In addition, the GI50 in the experiment with NCI-H23 is 0.92 µM; in the experiment on OVCAR-5 it was 2.03 µM; in the experiment with SN12C, 0.46 µM. The molecule further had an MGM in experiment [1] of 0.89 µM.

Consider `COc1ccc(/N=C2\C(=O)C3=C(OC(C)(C)CC3)c3ccccc32)cc1`, for which the GI50 in the experiment with COLO 205 amounted to 1.02 µM; with CCRF-CEM, 1.54 µM; in the experiment on SF-295, 0.88 µM; with DU-145 it was 0.87 µM; with LOX IMVI it was 0.89 µM; with MDA-MB-435, 0.096 µM. For the same molecule, the GI50 was found to be 1.17 µM with NCI-H23, 12.3 µM with OVCAR-5 and 0.9 µM in the experiment on SN12C. In addition, the MGM in [1] is 1.15 µM.

In the case of `CC1(C)CCC2=C(O1)c1ccccc1/C(=N/c1ccc([N+](=O)[O-])cc1)C2=O`, the GI50 turned out to be 16.8 µM in the experiment on COLO 205; 19.6 µM in the experiment with CCRF-CEM; 14.9 µM in the experiment on SF-295; 16.8 µM in the experiment with DU-145; 7.59 µM with LOX IMVI; 15.8 µM in the experiment on MDA-MB-435. Also, the 50% growth inhibitory concentration (GI50) in the experiment on NCI-H23 worked out at 18.3 µM; in the experiment with OVCAR-5, 14.5 µM; in the experiment with SN12C, 15.9 µM. For the same molecule, the MGM in experiment [1] was 15.5 µM.

For `CC1(C)CCC2=C(O1)c1ccccc1/C(=N/c1ccccc1)C2=O`, the GI50 in the experiment with COLO 205 came out at 1.55 µM; in the experiment on CCRF-CEM it was 1.55 µM; in the experiment with SF-295, 1.86 µM; in the experiment with DU-145 it was 1.56 µM; in the experiment on LOX IMVI it was 0.22 µM; with MDA-MB-435, 0.2 µM. The results for the GI50 in the experiment with NCI-H23, in the experiment on OVCAR-5 and in the experiment with SN12C were 1.23 µM, 1.81 µM and 1.12 µM, respectively. In [1], the MGM amounted to 1.17 µM.

As to `CC1(C)CCC2=C(O1)c1ccccc1C(=O)C2=O` [LAPACHONE], the GI50 in the experiment with COLO 205 was 1.78 µM; in the experiment with CCRF-CEM it was 1.41 µM; in the experiment on SF-295, 1.54 µM; in the experiment on DU-145, 1.74 µM; in the experiment on LOX IMVI, 0.31 µM; with MDA-MB-435, 21.4 µM. Also, the GI50 is 0.76 µM with NCI-H23, 1.82 µM in the experiment with OVCAR-5 and 1.45 µM in the experiment on SN12C. Further, the MGM in [1] is 1.12 µM.
